Source: PubChem BioAssay (several laboratories)
The list is not random: actives were taken first. Their share in the collection is about 2.9%.
MEKK2 WT-MEK5: modulators of MEK5 binding to wildtype MEKK2, primary screen, biochemical, multiplex bead flow cytometry, Alexa488-MEK5 | binding response (% of control), % at 10 µM | actives 1.1% (n = 290,000) | Alexa488-MEK5 binding to MEKK2 WT; actives lie on both sides | Mitogen-activated protein kinase kinase kinase 2 (Homo sapiens), Q9Y2U5; in the data active = binding response below about 67% or above about 130%
MEKK3 PB1 HTS: modulators of MEKK3-MEK5 PB1 binding, primary screen, biochemical, wildtype MEKK3, multiplex bead flow cytometry, Alexa488-MEK5 | Mitogen-activated protein kinase kinase kinase 3 (Homo sapiens), Q99759 | bead-based flow cytometry, Alexa488-MEK5 binding to MEKK3; actives lie on both sides; 0 = blocked by unlabeled MEK5, 100 = vehicle | binding response (% of control), % at 10 µM | actives 1.4% (n = 290,000);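 active = binding response more than 3 SD above or below the average of its plate-row segment, actives on both sides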;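 also: Alexa488 bead fluorescence after subtracting the streptavidin-only scavenger bead signal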
UBC13 polyUb: UBC13 polyubiquitin chain formation inhibitors, primary screen, biochemical, TR-FRET, uHTS. Ubiquitin-conjugating enzyme E2 N (Homo sapiens), P61088. actives 0.47% (n = 330,000). AID 485273, 2010. inhibition, % at 20 µM; in the data active = inhibition above about 45%, passing the limit was not always enough
Target sequence (P61088 whole entry, looked up): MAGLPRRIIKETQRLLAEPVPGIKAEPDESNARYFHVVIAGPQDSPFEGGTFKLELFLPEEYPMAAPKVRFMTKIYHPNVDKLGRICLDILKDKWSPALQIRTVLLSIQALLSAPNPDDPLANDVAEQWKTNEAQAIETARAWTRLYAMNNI
MEKK2mut PB1 HTS: MEK5 binding signal on mutant MEKK2 PB1, primary screen, biochemical, multiplex bead flow cytometry, Alexa488-MEK5. actives 0.35% (n = 290,000). percent response, % at 10 µM. AID 1530, 2009. Alexa488-MEK5 binding to MEKK2 mutant; in the data active = percent response above about 24%, passing the limit was not always enough
Apaf-1 inh: inhibitors of human Apaf-1 apoptosome, primary screen, biochemical, DEVD-Rh110 fluorescence, uHTS | Apoptotic protease-activating factor 1 (Homo sapiens), O14727 | reconstituted apoptosome caspase-3 activity | inhibition, % at 20 µM | actives 0.71% (n = 330,000); active = inhibition of at least 40% at 20 µM
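System: Apoptosome proteins | Medium: Hepes pH 7.5 with detergent and BSA | Also added: Cytochrome c trigger plus (Z-DEVD)2-Rh110 caspase-3 substrate | Incubation: 30 min compound preincubation, 50 min activation, room temperature | Detection: Rhodamine 110 fluorescence at Ex 480/Em 540 nm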
MEKK2wt confirm: modulators of MEK5 binding to wildtype MEKK2, confirmation, biochemical, single concentration, multiplex bead flow cytometry | shares compounds with MEKK3 PB1 HTS | Alexa488-MEK5 binding to MEKK2 WT; actives lie on both sides | binding response (% of control), % at 10 µM | actives 2.4% (n = 5,900) | AID 1892, 2009; in the data active = binding response below about 16% or above about 210%; inactive = in between
MEKK2mut-MEK5: mutant MEKK2 PB1-MEK5 binding signal retest – biochemical, single concentration, multiplex bead flow cytometry, confirmation; shares compounds with MEKK3 PB1 HTS; Alexa488-MEK5 binding to MEKK2 mutant; percent response, % at 10 µM; actives 2% (n = 5,900); in the data active = percent response mostly above about 71%, no sharp cut-off; inactive = mostly below about 38%;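 also: higher means compound restores mutant binding toward wildtype level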
MEKK3-MEK5 inh: MEKK3 wild-type PB1 binding to MEK5, inhibitors, confirmation, biochemical, bead multiplex flow cytometry, single concentration, wildtype. shares compounds with MEKK3 PB1 HTS. Alexa488-MEK5 binding to MEKK3; hits give low values. binding response (% of control), % at 10 µM. actives 1.8% (n = 5,900);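 active = binding response below 72% of control, or above a set upper limit, though filed actives all read lower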;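 also: lower values mean stronger disruption of MEK5 binding to MEKK3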
Of the large screens only hits and unclear results are named; the others gave an inactive call (follow-up assays come after a bar, where shown); [ ] = another dose, or the depositor's remark.

COc1cccc(C(=O)NC(=S)Nc2ccc(N(C)C)cc2)c1	MEKK3 PB1 HTS 141.0 | MEKK2wt confirm inactive | MEKK2mut-MEK5 inactive | MEKK3-MEK5 inh inactive
O=C(CN(Cc1ccccc1Cl)C(=O)c1csnn1)NCc1ccc2c(c1)OCO2	none
CCN(CC)CCCN1C=C2C(=O)C(C)(OC(=O)CCC(=O)OC)C(=O)C(Br)=C2C=C1c1ccc(OC)cc1 (centres undefined)	none
CC(=O)NNc1cc(N2CCOCC2)nc(N2CCOCC2)n1	none
COc1ccc(-c2nc(NC(=O)Cn3c(=O)oc4ccccc43)sc2C)cc1	MEKK3 PB1 HTS 143.0 | MEKK2wt confirm inactive | MEKK2mut-MEK5 inactive | MEKK3-MEK5 inh inactive
NCCCCCCNS(=O)(=O)c1cccc2c(Cl)cccc12	MEKK2 WT-MEK5 140.0 | MEKK2wt confirm inactive | MEKK2mut-MEK5 inactive | MEKK3-MEK5 inh inactive
O=C(C(=O)N1CCc2ccccc2C1)c1cn(CC(=O)N2CCCC2)c2ccccc12	MEKK3 PB1 HTS 131 | MEKK2wt confirm inactive | MEKK2mut-MEK5 inactive | MEKK3-MEK5 inh inactive
COc1ccc(NC(NC(=O)c2cccnc2)C(Cl)(Cl)Cl)cc1 (centres undefined)	none
CCOc1ccc(NC(=S)NCCCc2ccccc2)cc1	none
COc1ccc(S(=O)(=O)N(C)C[C@H]2Oc3c(NC(=O)c4ccncc4)cccc3C(=O)N([C@H](C)CO)C[C@@H]2C)cc1	none (no result: MEKK2 WT-MEK5, MEKK3 PB1 HTS, MEKK2mut PB1 HTS)
C/C=C1\COC(C(=O)NCc2ccccc2)(C(F)(F)F)C=C1C=C1CCCCC1 (centres undefined)	none
O=C(Cc1cccs1)N/N=C/C=C/c1ccccc1	MEKK3 PB1 HTS 129.0 | MEKK2wt confirm inactive | MEKK2mut-MEK5 inactive | MEKK3-MEK5 inh inactive
Cc1coc2c1C(=O)C(=O)c1c-2ccc2c(C)cccc12	MEKK2 WT-MEK5 138.0, Apaf-1 inh 96.0 | MEKK2wt confirm inactive | MEKK2mut-MEK5 inactive | MEKK3-MEK5 inh inactive
Nc1ccc(C(=O)OCC(=O)N2CCN(C(=O)c3ccco3)CC2)cc1[N+](=O)[O-]	MEKK3 PB1 HTS 134.0 | MEKK2wt confirm inactive | MEKK2mut-MEK5 inactive | MEKK3-MEK5 inh inactive
COc1ccc(C(=O)COC(=O)c2sccc2C)cc1OC	none (no result: MEKK2 WT-MEK5, MEKK3 PB1 HTS, MEKK2mut PB1 HTS)
Cn1nc(C(F)(F)F)c(-c2ccc(Br)cc2)c1NC(=O)Nc1ccc(F)cc1F	MEKK2 WT-MEK5 138.0, MEKK3 PB1 HTS 133.0 | MEKK2wt confirm inactive | MEKK2mut-MEK5 inactive | MEKK3-MEK5 inh inactive
CCOc1cc2c(cc1/C=C/c1noc(C)c1[N+](=O)[O-])OC(C)C2 (centres undefined)	none
CC(NC(=O)Nc1ccc(Cl)c(Cl)c1)C(c1ccccc1)N1CCOCC1 (centres undefined)	MEKK3 PB1 HTS 139 | MEKK2wt confirm inactive | MEKK2mut-MEK5 inactive | MEKK3-MEK5 inh inactive
CC1CN(C(=O)c2cc3ccccc3oc2=O)CC(C)O1 (centres undefined)	MEKK3 PB1 HTS 82[inhibitor] | MEKK2wt confirm inactive | MEKK2mut-MEK5 inactive | MEKK3-MEK5 inh inactive
O=c1sc2ccccc2c(=O)n1Cc1ccccc1F	MEKK3 PB1 HTS 139.0 | MEKK2wt confirm inactive | MEKK2mut-MEK5 inactive | MEKK3-MEK5 inh inactive
Cc1ccc(C)c(NC(=O)Cn2nc(-c3ccccc3)nc2-c2ccccc2)c1	none
